In ChEMBL document CHEMBL1828630, “Design, synthesis and vasorelaxant evaluation of novel coumarin-pyrimidine hybrids” (Bioorg Med Chem, 2011):

Test system: Aorta; call rule not given here
Experiment: Vasorelaxant activity in Wistar rat thoracic aortic ring assessed as inhibition of norepinephrine hydrochloride-induced contraction treated after noradrenaline challenge
Type: functional, tissue-based
Procedure, shortened: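 Aortic ring preparations held under resting tension below 2 g and allowed to stabilise for 2 h. Contraction to norepinephrine hydrochloride (10^-6 M) was recorded before and after exposure to increasing concentrations of test compound. Tension was measured isometrically. Compounds were taken from 0.01 M DMSO stocks, and DMSO-alone controls were run at matching concentrations. Activity was reported as IC50.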

[1] = Rattus norvegicus, Wistar, Aorta, read-out: IC50
[2] = Rattus norvegicus, Wistar, Aorta, read-out: pIC50 (converted)

| IC50 [1] [µM] | IC50 | IC50 [2] [µM] | Compound |
| --- | --- | --- | --- |
| 1230 |  |  | COc1ccc2ccc(=O)oc2c1-c1cc(-c2ccc(C)o2)nc(N)n1 |
|  | Not Active |  | COc1ccc2ccc(=O)oc2c1C(=O)/C=C/c1ccc(C)cc1 |
| 800 |  | 1250 | COc1ccc2ccc(=O)oc2c1-c1cc(-c2ccccc2)nc(N)n1 |
| 1060 |  |  | COc1ccc2ccc(=O)oc2c1-c1cc(-c2ccc(C(F)(F)F)cc2)nc(N)n1 |
| 932 |  | 1070 | COc1ccc2ccc(=O)oc2c1-c1cc(-c2ccc(C)cc2)nc(N)n1 |
|  | Not Active |  | COc1ccc2ccc(=O)oc2c1-c1cc(-c2ccc([N+](=O)[O-])cc2)nc(N)n1 |
| 1140 |  | 876 | COc1ccc2ccc(=O)oc2c1-c1cc(-c2ccc(SC)cc2)nc(N)n1 |
| 650 |  |  | COc1ccc2ccc(=O)oc2c1-c1cc(-c2cccs2)nc(N)n1 |
| 700 |  |  | COc1ccc2ccc(=O)oc2c1C(=O)/C=C/c1ccc([N+](=O)[O-])cc1 |
| 705 |  |  | COc1ccc2ccc(=O)oc2c1C(=O)/C=C/c1ccc(SC)cc1 |

Second part, the compound before the results:

| Compound | IC50 [1] [µM] | IC50 | IC50 [2] [µM] |
| --- | --- | --- | --- |
| Cc1nc(Nc2ccc3oc(=O)ccc3c2)nc(Cl)c1CCCl | 700 |  |  |
| N/C(=N/O)c1c(-c2ccccc2)nc(Nc2ccc3oc(=O)ccc3c2)[nH]c1=O | 466 |  |  |
| COc1ccc2ccc(=O)oc2c1C(C)=O | 479 |  |  |
| N#Cc1c(N)nc(Nc2ccc3oc(=O)ccc3c2)nc1-c1ccccc1 | 595 |  |  |
| COc1ccc2ccc(=O)oc2c1C(=O)/C=C/c1cccs1 | 371 |  |  |
| COc1cc2nc(N3CCN(C(=O)c4ccco4)CC3)nc(N)c2cc1OC [PRAZOSIN] | 487 |  |  |
| Cc1cc(=O)[nH]c(Nc2ccc3oc(=O)ccc3c2)n1 | 700 |  |  |
| N#Cc1c(-c2ccccc2)nc(Nc2ccc3oc(=O)ccc3c2)[nH]c1=O | 547 |  |  |
| Cc1cc(-c2ccccc2)nc(Nc2ccc3oc(=O)ccc3c2)n1 |  | Not Active |  |
| N=C(N)Nc1ccc2oc(=O)ccc2c1 | 418 |  |  |
| N/C(=N/O)c1c(N)nc(Nc2ccc3oc(=O)ccc3c2)nc1-c1ccccc1 | 468 |  |  |
| COc1ccc2ccc(=O)oc2c1C(=O)/C=C/c1ccc(C(F)(F)F)cc1 | 374 |  |  |
| O=c1ccc2cc(Nc3nc(Cl)cc(Cl)n3)ccc2o1 | 453 |  |  |
| CCN(CC)c1ccc(-c2nc(Nc3ccc4oc(=O)ccc4c3)[nH]c(=O)c2C#N)cc1 | 421 |  |  |
| CCN(CC)c1cc(C)nc(Nc2ccc3oc(=O)ccc3c2)n1 | 495 |  |  |
| COc1ccc2ccc(=O)oc2c1C(=O)/C=C/c1ccccc1 | 526 |  |  |
| Cc1cc(C)nc(Nc2ccc3oc(=O)ccc3c2)n1 | 411 |  |  |
| Cc1cc(Cl)nc(Nc2ccc3oc(=O)ccc3c2)n1 | 468 |  |  |
| O=c1cc(O)nc(Nc2ccc3oc(=O)ccc3c2)[nH]1 | 816 |  |  |
| COc1ccc2ccc(=O)oc2c1C(=O)/C=C/c1ccc(C)o1 | 566 |  |  |
| Nc1ccc2oc(=O)ccc2c1 | 532 |  |  |
